Source: ChEMBL document CHEMBL1141579, “Synthesis, cytostatic, and antiviral activity of novel 6-[2-(dialkylamino)ethyl]-, 6-(2-alkoxyethyl)-, 6-[2-(alkylsulfanyl)ethyl]-, and 6-[2-(dialkylamino)vinyl]purine nucleosides” (Bioorg Med Chem, 2008)
The source made the active and inactive calls. The rule behind the calls is not given here.

Assays:
[1] = system: L1210; experiment: Cytostatic activity against mouse L1210 cells ATCC CCL219 assessed as growth reduction after 72 hrs; assay type: functional, cell-based; conditions: for IC50: L1210, 72 h
Summary of the method: (§1)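 Cells grown in RPMI 1640 with foetal calf serum in 24-well plates. Counted in a haematological analyzer 72 h after drug addition. Inhibition expressed as IC50.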

[2] = system: HL-60; experiment: Cytostatic activity against human HL60 cells ATCC CCL 240 assessed as growth reduction after 72 hrs; assay type: functional, cell-based; conditions: for IC50: HL-60, 72 h; summary of the method: as §1
[3] = system: CCRF-CEM; experiment: Cytostatic activity against human CCRF-CEM cells ATCC CCL 119 assessed as growth reduction after 72 hrs; assay type: functional, cell-based; summary of the method: as §1
[4] = system: HL-60; experiment: Cytostatic activity against human HL60 cells ATCC CCL 240 assessed as cell viability by XTT test; assay type: functional, cell-based
Summary of the method: (§2)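 Cell viability quantified by the XTT spectrophotometric assay. Inhibition expressed as IC50.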

[5] = system: CCRF-CEM; experiment: Cytostatic activity against human CCRF-CEM cells ATCC CCL 119 assessed as cell viability by XTT test; assay type: functional, cell-based; summary of the method: as §2
[6] = system: Hepatitis C virus; experiment: Antiviral activity against HCV 1b Con1 replicon in Huh7 cells; assay type: functional, organism-based, Hepatitis C virus subtype 1b; conditions: Huh-7
Summary of the method: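 Con-1/lucneo replicon cells seeded at 8 × 10^3 per well in medium without Geneticin. Compounds serially diluted in DMSO and added 1:200 (0.5% DMSO final). Incubated 3 days at 37 C. Cells lysed and luciferase activity read by luminometer. EC50 by non-linear regression, N = 2.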

[7] = Cytotoxicity against human Huh7 cells harboring con1 replicon after 3 days by MTT assay; assay type: cell-based, Huh-7
Summary of the method: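 Con-1 replicon-bearing Huh-7 cells were seeded at 8 · 10^3 cells per well in medium without Geneticin. Compound was serially diluted in 100% DMSO and added 1:200, giving 0.5% DMSO final. Cells were incubated at 37 C for 3 days. Toxicity was read at the end, in duplicate (N = 2).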

[8] = system: HL-60; experiment: Cell cycle arrest in human HL60 cells assessed as accumulation in G1 phase at 4.5 uM relative to control; assay type: functional
Summary of the method: (§3)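 HL-60 cells treated at the stated concentration, then fixed in ethanol. Stained with propidium iodide in buffer containing RNase A and analysed by flow cytometry. Result given as the ratio of the treated to the control cell fraction in each phase (G1, S, G2/M).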

[9] = system: HL-60; experiment: Cell cycle arrest in human HL60 cells assessed as accumulation in G1 phase at 18 uM relative to control; assay type: functional; summary of the method: as §3
[10] = system: HL-60; experiment: Cell cycle arrest in human HL60 cells assessed as accumulation in S phase at 4.5 uM relative to control; assay type: functional; summary of the method: as §3
[11] = system: HL-60; experiment: Cell cycle arrest in human HL60 cells assessed as accumulation in S phase at 18 uM relative to control; assay type: functional; summary of the method: as §3
[12] = system: HL-60; experiment: Cell cycle arrest in human HL60 cells assessed as accumulation in G2/M phase at 4.5 uM relative to control; assay type: functional; summary of the method: as §3
[13] = system: HL-60; experiment: Cell cycle arrest in human HL60 cells assessed as accumulation in G2/M phase at 18 uM relative to control; assay type: functional; summary of the method: as §3
[14] = Cytotoxicity against human MT4 cells after 5 days; assay type: cell-based
Summary of the method: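 MT-4 cells were seeded at 2 · 10^3 cells/well. Compounds were serially diluted in culture medium and cells were incubated for 5 days. Survival was measured by CellTiter Glo luminescence, in duplicate (N = 2).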

[15] = system: HL-60; experiment: Cell cycle arrest in human HL60 cells assessed as accumulation in G1 phase at 3.5 uM relative to control; assay type: functional; summary of the method: as §3
[16] = system: HL-60; experiment: Cell cycle arrest in human HL60 cells assessed as accumulation in G1 phase at 14 uM relative to control; assay type: functional; summary of the method: as §3
[17] = system: HL-60; experiment: Cell cycle arrest in human HL60 cells assessed as accumulation in S phase at 3.5 uM relative to control; assay type: functional; summary of the method: as §3
[18] = system: HL-60; experiment: Cell cycle arrest in human HL60 cells assessed as accumulation in S phase at 14 uM relative to control; assay type: functional; summary of the method: as §3
[19] = system: HL-60; experiment: Cell cycle arrest in human HL60 cells assessed as accumulation in G2/M phase at 3.5 uM relative to control; assay type: functional; summary of the method: as §3
[20] = system: HL-60; experiment: Cell cycle arrest in human HL60 cells assessed as accumulation in G2/M phase at 14 uM relative to control; assay type: functional; summary of the method: as §3

SMILES | IC50 [1] | IC50 [2] | IC50 [3] | IC50 [4] | IC50 [5] | EC50 [6] | CC50 at 72 h [7] | Activity [1] | Activity [2] | Activity [3] | other results
CCN(CC)CCc1ncnc2c1ncn2[C@@H]1O[C@H](CO)[C@@H](O)[C@H]1O | 5.2 µM | 6.8 µM | 1.25 µM | 17.3 µM | 0.8 µM | 6.7 µM | 45 µM | – | – | – | Activity [8]: 0.99; Activity [9]: 1.38; Activity [10]: 1.08; Activity [11]: 0.78; Activity [12]: 0.8; Activity [13]: 0.65
CN(C)CCc1ncnc2c1ncn2[C@H]1C[C@H](O)[C@@H](CO)O1 | – | – | – | – | – | 116 µM | > 250 µM | inactive | inactive | inactive | –
OC[C@H]1O[C@@H](n2cnc3c(/C=C/N4CCCCC4)ncnc32)[C@H](O)[C@@H]1O | 1.55 µM | 2.3 µM | 2.1 µM | 0.44 µM | 0.32 µM | 1 µM | 26 µM | – | – | – | CC50 at 120 h [14]: 6 µM
OC[C@H]1O[C@@H](n2cnc3c(CCN4CCCCC4)ncnc32)[C@H](O)[C@@H]1O | – | – | – | – | – | 37 µM | > 250 µM | inactive | inactive | inactive | –
COC(=O)CSCCc1ncnc2c1ncn2[C@@H]1O[C@H](CO)[C@@H](O)[C@H]1O | – | – | – | – | – | 54 µM | > 100 µM | inactive | inactive | inactive | CC50 at 120 h [14]: > 100 µM
OC[C@H]1O[C@@H](n2cnc3c(CC4SCCS4)ncnc32)[C@H](O)[C@@H]1O | – | – | – | – | – | > 100 µM | > 100 µM | inactive | inactive | inactive | –
OC[C@H]1O[C@@H](n2cnc3c(CCSc4nc5ccccc5s4)ncnc32)[C@H](O)[C@@H]1O | – | – | – | – | – | > 100 µM | > 100 µM | inactive | inactive | inactive | –
CCCCN(/C=C/c1ncnc2c1ncn2[C@@H]1O[C@H](CO)[C@@H](O)[C@H]1O)CCCC | 2 µM | 7.2 µM | 2.5 µM | 0.84 µM | 0.83 µM | 1 µM | 2 µM | – | – | – | –
OC[C@H]1O[C@@H](n2cnc3c(CCSCc4ccccc4)ncnc32)[C@H](O)[C@@H]1O | – | – | – | – | – | > 100 µM | > 100 µM | inactive | inactive | inactive | –
OC[C@H]1O[C@@H](n2cnc3c(CCN4CCOCC4)ncnc32)C[C@@H]1O | – | – | – | – | – | 25 µM | > 100 µM | inactive | inactive | inactive | CC50 at 120 h [14]: 13 µM
CN(/C=C/c1ncnc2c1ncn2[C@@H]1O[C@H](CO)[C@@H](O)[C@H]1O)Cc1ccccc1 | 2.1 µM | 3.6 µM | 2.3 µM | 0.57 µM | 0.78 µM | 0.34 µM | 1 µM | – | – | – | –
COCCc1ncnc2c1ncn2[C@@H]1O[C@H](CO)[C@@H](O)[C@H]1O | – | – | – | – | – | 40 µM | > 100 µM | inactive | inactive | inactive | CC50 at 120 h [14]: 13 µM
OC[C@H]1O[C@@H](n2cnc3c(/C=C/N4CCCCC4)ncnc32)C[C@@H]1O | – | – | – | – | – | 53 µM | > 100 µM | inactive | inactive | inactive | –
CCCCN(CCCC)CCc1ncnc2c1ncn2[C@@H]1O[C@H](CO)[C@@H](O)[C@H]1O | 4.4 µM | 5.3 µM | 6.4 µM | 13.8 µM | 4.59 µM | 5.6 µM | 37 µM | – | – | – | Activity [15]: 0.85; Activity [16]: 1.51; Activity [17]: 1.15; Activity [18]: 0.68; Activity [19]: 0.93; Activity [20]: 0.64
C[C@@]1(O)[C@H](O)[C@@H](CO)O[C@H]1n1cnc2c(N)ncnc21 | – | – | – | – | – | 0.23 µM | > 100 µM | – | – | – | –
OC[C@H]1O[C@@H](n2cnc3c(/C=C/N4CCOCC4)ncnc32)[C@H](O)[C@@H]1O | 2.3 µM | 4.5 µM | 2.4 µM | 0.31 µM | 0.41 µM | 5 µM | 23 µM | – | – | – | –
OC[C@H]1O[C@@H](n2cnc3c(CCN4CCOCC4)ncnc32)[C@H](O)[C@@H]1O | – | – | – | – | – | 6 µM | 31 µM | inactive | inactive | inactive | –
CN(C)/C=C/c1ncnc2c1ncn2[C@@H]1O[C@H](CO)[C@@H](O)[C@H]1O | 2.2 µM | 3.3 µM | 1.25 µM | 0.62 µM | 0.8 µM | 4 µM | 5 µM | – | – | – | –
CCCCN(/C=C/c1ncnc2c1ncn2[C@H]1C[C@H](O)[C@@H](CO)O1)CCCC | – | – | – | – | – | 85 µM | > 100 µM | inactive | inactive | inactive | –
CCN(/C=C/c1ncnc2c1ncn2[C@@H]1O[C@H](CO)[C@@H](O)[C@H]1O)CC | 2.2 µM | 2.3 µM | 1 µM | 0.81 µM | 0.67 µM | 4 µM | 8 µM | – | – | – | –
O=c1[nH]c(=O)n([C@H]2C[C@H](O)[C@@H](CO)O2)cc1F [FLOXURIDINE] | 0.012 µM | 0.012 µM | 0.017 µM | – | – | – | – | – | – | – | –
CN(CCc1ncnc2c1ncn2[C@@H]1O[C@H](CO)[C@@H](O)[C@H]1O)Cc1ccccc1 | 7.9 µM | 11.2 µM | 5.7 µM | 17.7 µM | 5.83 µM | 11 µM | 132 µM | – | – | – | Activity [8]: 1.08; Activity [10]: 0.95; Activity [12]: 0.94
CSCCc1ncnc2c1ncn2[C@@H]1O[C@H](CO)[C@@H](O)[C@H]1O | – | – | – | – | – | > 100 µM | > 100 µM | inactive | inactive | inactive | –
CN(C)CCc1ncnc2c1ncn2[C@@H]1O[C@H](CO)[C@@H](O)[C@H]1O | – | – | – | – | – | 7 µM | 20 µM | inactive | inactive | inactive | –
